Test results from ChEMBL document CHEMBL2424525, “Synthesis of 3'-azido-2',3'-dideoxy-5-fluorouridine phosphoramidates and evaluation of their anticancer activity” (Eur J Med Chem, 2013).

Columns and labels:
Format in all cases: functional, cell-based
[1] = test system: MCF7; assay: Cytotoxicity against human MCF7 cells after 72 hrs by SRB assay; conditions: MCF7, 72 h
Procedure, shortened: (§1)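 SRB assay. HeLa and KB cells were grown in RPMI 1640 and MCF-7 cells in DMEM. Cells were fixed with 50% trichloroacetic acid for 1 h at 4 °C, then washed with distilled water. Unbound dye was removed with 1% acetic acid and plates were air dried overnight. OD read at 490 nm. Survival was taken as % absorbance of untreated control. Cytarabine served as internal standard. Three independent experiments.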

[2] = test system: HeLa; assay: Cytotoxicity against human HeLa cells after 72 hrs by SRB assay; procedure, shortened: as §1
[3] = test system: KB; assay: Cytotoxicity against human KB cells after 72 hrs by SRB assay; procedure, shortened: as §1

SMILES	IC50 [1] [µM]	IC50 [2] [µM]	IC50 [3] [µM]
[N-]=[N+]=N[C@H]1C[C@H](n2cc(F)c(=O)[nH]c2=O)O[C@@H]1CO	10.3	11.1	8.11
[N-]=[N+]=NCCCCNP(=O)(OC[C@H]1O[C@@H](n2cc(F)c(=O)[nH]c2=O)C[C@@H]1N=[N+]=[N-])Oc1ccc(Cl)cc1 (stereo not given in full)	22.4	35.5	46.6
COC(=O)[C@H](C)NP(=O)(OC[C@H]1O[C@@H](n2cc(F)c(=O)[nH]c2=O)C[C@@H]1N=[N+]=[N-])Oc1ccc(Cl)cc1 (stereo not given in full)	38.4	38.4	> 100
CNP(=O)(OC[C@H]1O[C@@H](n2cc(F)c(=O)[nH]c2=O)C[C@@H]1N=[N+]=[N-])Oc1ccc(Cl)cc1 (stereo not given in full)	4.42	8.43	8.64
CCNP(=O)(OC[C@H]1O[C@@H](n2cc(F)c(=O)[nH]c2=O)C[C@@H]1N=[N+]=[N-])Oc1ccc(Cl)cc1 (stereo not given in full)	1.88	1.64	1.64
[N-]=[N+]=N[C@H]1C[C@H](n2cc(F)c(=O)[nH]c2=O)O[C@@H]1COP(=O)(NCC(F)(F)F)Oc1ccc(Cl)cc1 (stereo not given in full)	23.9	43.9	40.5
CCCNP(=O)(OC[C@H]1O[C@@H](n2cc(F)c(=O)[nH]c2=O)C[C@@H]1N=[N+]=[N-])Oc1ccc(Cl)cc1 (stereo not given in full)	27.2	25.9	26.9
C=CCNP(=O)(OC[C@H]1O[C@@H](n2cc(F)c(=O)[nH]c2=O)C[C@@H]1N=[N+]=[N-])Oc1ccc(Cl)cc1 (stereo not given in full)	10.4	9.98	8.59
C#CCNP(=O)(OC[C@H]1O[C@@H](n2cc(F)c(=O)[nH]c2=O)C[C@@H]1N=[N+]=[N-])Oc1ccc(Cl)cc1 (stereo not given in full)	5.41	4.21	3.81
[N-]=[N+]=NCCCNP(=O)(OC[C@H]1O[C@@H](n2cc(F)c(=O)[nH]c2=O)C[C@@H]1N=[N+]=[N-])Oc1ccc(Cl)cc1 (stereo not given in full)	33.1	96.2	99.3
CCCCNP(=O)(OC[C@H]1O[C@@H](n2cc(F)c(=O)[nH]c2=O)C[C@@H]1N=[N+]=[N-])Oc1ccc(Cl)cc1 (stereo not given in full)	41.8	32.9	38.7
Nc1ccn([C@@H]2O[C@H](CO)[C@@H](O)[C@@H]2O)c(=O)n1 [CYTARABINE]	–	3.54	–
O=c1[nH]c(=O)n([C@H]2C[C@H](O)[C@@H](CO)O2)cc1F [FLOXURIDINE]	12.2	6.5	8.69
O=c1[nH]cc(F)c(=O)[nH]1 [FLUOROURACIL]	6.53	6.23	4.84
